Read-outs that look alike come from different tables or passages of the source. Residues, ends and D or L forms follow the SMILES beside them. *: point of attachment. Cbz = O=C(OCc1ccccc1)*
Assays:
CEM and COLO 205 cells = details: 1 mM positive control, 24 h; cell line not stated
[1] = test system: poly-ubiquitinated proteins in CEM cells; assay: Western blot of poly-ubiquitinated proteins; assay type: cell-based, human; details: 8 h, in comparison to COLO 205
How it was run: (§1)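 3,000,000 cells per T-25 flask in 10 ml RPMI were treated 8 h at twice the CC50, with MG-132 and 0.3% PEG-400 vehicle controls. Cells were PBS-washed and lysed by boiling 15 min in 2x Laemmli buffer. 100 μg protein was run on 7% SDS-PAGE and transferred to PVDF. Blots were blocked overnight in 5% milk, then probed with mouse anti-ubiquitin (1 h) and HRP anti-mouse (1:10,000, 1 h). ECL imaging and densitometry followed.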

[2] = test system: poly-ubiquitinated proteins in COLO 205 cells; assay: Western blot of poly-ubiquitinated proteins; assay type: cell-based, human; details: COLO 205, 8 h, 2X CC50
How it was run: as §1

caspase-3/7 in CEM cells = assay: Caspase-3/7 activation; assay type: cell-based, human; details: 7.5 h, CC50 and twice the CC50, vs vehicle control (1% DMSO)
[3] = Differential nuclear staining; assay type: cell-based; details: human, HS-27 cells (normal foreskin, non-cancer)
How it was run: (§2)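 Cells were seeded at 10,000/well in 96-well plates; adherent lines attached overnight. A 0.1–5 μM gradient was applied for 48 h, with 1% DMSO, 1 mM H2O2 and untreated wells. PI and Hoechst 33342 (5 μg/ml each) were added 2 h before reading at 37°C. Wells were imaged to separate dead from total nuclei. CC50 was obtained by linear interpolation of the dose-response. Selectivity index uses Hs-27 as the non-cancer reference.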

MM1 R = assay: Differential nuclear staining; assay type: cell-based; details: Homo sapiens, MM.1R, 48 h
How it was run: as §2

[4] = Differential nuclear staining; assay type: cell-based; details: human, Hs-27 cells (non-cancerous reference) versus MM1 R cells
How it was run: as §2

[5] = Differential nuclear staining; assay type: cell-based; details: human; for selectivity ratio at 48 h: Hs-27 cells (non-cancerous reference) versus MCF-10 A cells; for CC50 at 48 h: MCF-10 A cells (breast epithelial)
How it was run: as §2

[6] = Differential nuclear staining; assay type: cell-based; details: human, CCD-112-CoN cells (non-cancerous colon fibroblasts)
How it was run: as §2

MDA-MB-231 = assay: Differential nuclear staining; assay type: cell-based; details: Homo sapiens, MDA-MB-231, 48 h
How it was run: as §2

[7] = Differential nuclear staining; assay type: cell-based; details: human
How it was run: as §2

PANC-1 = assay: Differential nuclear staining; assay type: cell-based; details: Homo sapiens, PANC-1, 48 h
How it was run: as §2

[8] = Differential nuclear staining; assay type: cell-based; details: human, Hs-27 cells (non-cancerous reference) versus PANC-1 cells
How it was run: as §2

CEM = assay: Differential nuclear staining; assay type: cell-based, human; details: CEM; concentration used for cell cycle analysis
[9] = Differential nuclear staining; assay type: cell-based, human; details: human, Hs-27 cells (non-cancerous reference) versus CEM cells
CEM cells [10] = assay: Annexin V-FITC/PI apoptosis/necrosis assay; assay type: cell-based, human; details: 24 h, 2x CC50, compared to DMSO solvent control
HL-60 = assay: Differential nuclear staining; assay type: cell-based; details: Homo sapiens, HL-60, 48 h
How it was run: as §2

[11] = Differential nuclear staining; assay type: cell-based; details: human, Hs-27 cells (non-cancerous reference) versus HL-60 cells
How it was run: as §2

MM1 S = assay: Differential nuclear staining; assay type: cell-based; details: Homo sapiens, MM1.S, 48 h
How it was run: as §2

[12] = Differential nuclear staining; assay type: cell-based; details: human, Hs-27 cells (non-cancerous reference) versus MM1 S cells
How it was run: as §2

U266 = assay: Differential nuclear staining; assay type: cell-based; details: Homo sapiens, U-266, 48 h
How it was run: as §2

[13] = Differential nuclear staining; assay type: cell-based; details: human, Hs-27 cells (non-cancerous reference) versus U266 cells
How it was run: as §2

COLO 205 = assay: Differential nuclear staining; assay type: cell-based, human; details: for CC20: COLO 205, concentration used for cell cycle analysis; for CC50: Homo sapiens
[14] = Differential nuclear staining; assay type: cell-based, human; details: human, Hs-27 cells (non-cancerous reference) versus COLO 205 cells
COLO 205 cells [15] = assay: Mitochondrial membrane potential; assay type: cell-based, human; details: COLO 205, 6 h, CC50 and twice the CC50, vs untreated and DMSO
PC-3 = assay: Differential nuclear staining; assay type: cell-based; details: Homo sapiens, PC-3, 48 h
How it was run: as §2

[16] = Differential nuclear staining; assay type: cell-based; details: human, Hs-27 cells (non-cancerous reference) versus PC-3 cells
How it was run: as §2

CEM cells [17] = assay: Reactive oxygen species accumulation; assay type: cell-based, human; details: 6 h, compared with DMSO-treated cells
HT-29 = assay: Differential nuclear staining; assay type: cell-based; details: Homo sapiens, HT-29, 48 h
How it was run: as §2

[18] = Differential nuclear staining; assay type: cell-based; details: human, Hs-27 cells (non-cancerous reference) versus HT-29 cells
How it was run: as §2

COLO 205 cells [19] = assay: Cell cycle profile analysis; assay type: cell-based, human; details: COLO 205, CC20, 72 h
RAMOS = assay: Differential nuclear staining; assay type: cell-based; details: Homo sapiens, Ramos, 48 h
How it was run: as §2

[20] = Differential nuclear staining; assay type: cell-based; details: human, Hs-27 cells (non-cancerous reference) versus RAMOS cells
How it was run: as §2

CEM cells [21] = assay: Mitochondrial membrane potential; assay type: cell-based, human; details: 6 h, CC50 and twice the CC50, vs untreated and DMSO
COLO 205 cells [22] = assay: Annexin V-FITC/PI apoptosis/necrosis assay; assay type: cell-based, human; details: COLO 205, 24 h, 2x CC50, compared to DMSO solvent control
CEM cells [23] = assay: Cell cycle profile analysis; assay type: cell-based, human; details: CC20, 72 h
COLO 205 cells [24] = assay: Reactive oxygen species accumulation; assay type: cell-based, human; details: COLO 205, 6 h, compared with DMSO-treated cells
RPMI-8226 = assay: Differential nuclear staining; assay type: cell-based; details: Homo sapiens, RPMI-8226, 48 h
How it was run: as §2

[25] = Differential nuclear staining; assay type: cell-based; details: human, Hs-27 cells (non-cancerous reference) versus RPMI-8226 cells
How it was run: as §2

[26] = test system: caspase-3/7 in COLO 205 cells; assay: Caspase-3/7 activation; assay type: cell-based, human; details: COLO 205, 7.5 h, CC50 and twice the CC50, vs vehicle control (1% DMSO)
[27] = COLO 205, 24 h, read-out: 24 h CC50

OO [H20_2, hydrogen peroxide]
percentage of PS externalization (CEM and COLO 205 cells): 39%

CC(C)C[C@@H](C=O)NC(=O)[C@H](CC(C)C)NC(=O)[C@H](CC(C)C)NC(=O)OCc1ccccc1 [MG132, reference compound] (Cbz-Leu-Leu-Leu-aldehyde)
proteasome inhibition (poly-ubiquitinated proteins, in words) [1]: slight proteasome inhibition
accumulation of high molecular weight poly-ubiquitinated proteins (densitometry) [2]: 1 fold increase

O=C1C(=Cc2ccc(F)c(F)c2)CN(C(=O)C(Cl)Cl)CC1=Cc1ccc(F)c(F)c1 [compound 2608, 1-dichloroacetyl – 3,5-bis(3,4-difluorobenzylidene)-4-piperidone]
caspase-3/7 activation (caspase-3/7 in CEM cells): significant caspase-3/7 activation
CC50 at 48 h [3]: 455 nM
CC50 (MM1 R): 16 nM
selectivity ratio at 48 h [4]: 28.4
selectivity ratio at 48 h [5]: 2.6
CC50 at 48 h [5]: 175 nM
CC50 at 48 h [6]: 120 nM
accumulation of high molecular weight poly-ubiquitinated proteins (densitometry) [2]: 0.40 fold increase
CC50 (MDA-MB-231): 47 nM
selectivity ratio at 48 h [7]: 9.68
CC50 (PANC-1): 1130 nM
selectivity ratio at 48 h [8]: 0.4
CC20 (CEM): 39.7 nM
selectivity ratio at 48 h [9]: 22.8
PS externalization (Annexin V-FITC positive cells) (CEM cells [10]): significant PS externalization
CC50 (HL-60): 64 nM
selectivity ratio at 48 h [11]: 7.11
CC50 (MM1 S): 18.1 nM
selectivity ratio at 48 h [12]: 25.1
CC50 (U266): 14.4 nM
selectivity ratio at 48 h [13]: 31.6
CC20 (COLO 205): 761.6 nM
CC50 (COLO 205; [27]): 1900 nM
CC50 (COLO 205; COLO 205, 48 h): 424 nM
selectivity ratio at 48 h [14]: 1.07
mitochondrial depolarization (COLO 205 cells [15]): significant mitochondrial depolarization
CC50 (PC-3): 301 nM
selectivity ratio at 48 h [16]: 1.51
ROS accumulation (CEM cells [17]): Significant ROS
CC50 (HT-29): 162 nM
selectivity ratio at 48 h [18]: 2.8
DNA fragmentation (sub G0/G1) (COLO 205 cells [19]): but not in COLO 205
cell cycle profile (COLO 205 cells [19]): did not alter the cell cycle profile
CC50 (RAMOS): 95 nM
selectivity ratio at 48 h [20]: 4.79
mitochondrial depolarization (CEM cells [21]): significant mitochondrial depolarization
PS externalization (Annexin V-FITC positive cells) (COLO 205 cells [22]): significant PS externalization
DNA fragmentation (sub G0/G1) (CEM cells [23]): induced DNA fragmentation
ROS accumulation (COLO 205 cells [24]): Significant ROS
CC50 (RPMI-8226): 39.7 nM
selectivity ratio at 48 h [25]: 11.5
caspase-3/7 activation [26]: significant caspase-3/7 activation

O=C1C(=Cc2ccc(Cl)c(Cl)c2)CN(C(=O)C(Cl)Cl)CC1=Cc1ccc(Cl)c(Cl)c1 [compound 2610, 1-dichloroacetyl-3,5-bis(3,4-dichlorobenzylidene)-4-piperidone]
caspase-3/7 activation (caspase-3/7 in CEM cells): significant caspase-3/7 activation
CC50 at 48 h [3]: 200 nM
CC50 (MM1 R): 9 nM
selectivity ratio at 48 h [4]: 22.2
selectivity ratio at 48 h [5]: 1.66
CC50 at 48 h [5]: 120 nM
CC50 at 48 h [6]: 176 nM
accumulation of high molecular weight poly-ubiquitinated proteins (densitometry) [2]: 1.41 fold increase
CC50 (MDA-MB-231): 121 nM
selectivity ratio at 48 h [7]: 1.65
CC50 (PANC-1): 414 nM
selectivity ratio at 48 h [8]: 0.48
CC20 (CEM): 37.2 nM
selectivity ratio at 48 h [9]: 6.66
PS externalization (Annexin V-FITC positive cells) (CEM cells [10]): significant PS externalization
CC50 (HL-60): 24 nM
selectivity ratio at 48 h [11]: 8.33
CC50 (MM1 S): 26.1 nM
selectivity ratio at 48 h [12]: 7.66
CC50 (U266): 762 nM
selectivity ratio at 48 h [13]: 0.26
CC20 (COLO 205): 1516.4 nM
CC50 (COLO 205; [27]): 3790 nM
CC50 (COLO 205; COLO 205, 48 h): 1660 nM
selectivity ratio at 48 h [14]: 0.12
mitochondrial depolarization (COLO 205 cells [15]): significant mitochondrial depolarization
CC50 (PC-3): 446 nM
selectivity ratio at 48 h [16]: 0.44
ROS accumulation (CEM cells [17]): Significant ROS
CC50 (HT-29): 36 nM
selectivity ratio at 48 h [18]: 5.55
DNA fragmentation (sub G0/G1) (COLO 205 cells [19]): caused DNA fragmentation on both cell lines
cell cycle profile (COLO 205 cells [19]): did not alter the cell cycle profile
CC50 (RAMOS): 36 nM
selectivity ratio at 48 h [20]: 5.55
mitochondrial depolarization (CEM cells [21]): significant mitochondrial depolarization
PS externalization (Annexin V-FITC positive cells) (COLO 205 cells [22]): significant PS externalization
DNA fragmentation (sub G0/G1) (CEM cells [23]): caused DNA fragmentation on both cell lines
ROS accumulation (COLO 205 cells [24]): Significant ROS
CC50 (RPMI-8226): 334 nM
selectivity ratio at 48 h [25]: 0.599
caspase-3/7 activation [26]: significant caspase-3/7 activation

Reference: paper PMC9896656 (Investigational new drugs, 2022)
